Measurements published in ChEMBL document CHEMBL4513216, “Probing the Open Global Health Chemical Diversity Library for Multistage-Active Starting Points for Next-Generation Antimalarials” (ACS Infect Dis, 2020).

assay: Toxicity liver stage against HepG2, at 10uM; type: cell-based; parameters: test concentration 10 uM, cell line HepG2-A16-CD81EGFP; details: human, HepG2-A16-CD81EGFP cells; read-out: INHIBITION
Procedure, shortened: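 Uninfected HepG2-A16-CD81EGFP cells, 3 × 10^3 per well, 1536-well, plated on prespotted compound at 10 μM final, parasite-free screening media added to match infected plates; puromycin 10 μM positive, DMSO 0.5% negative; run in parallel with 48 h PbLuc assay at 37 °C, 5% CO2; viability by CellTiter-Glo luminescence, normalized to controls.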

SMILES | cytotoxicity at 10 µM [%]
CC(=O)N1CCC(N[C@@H]2CO[C@H](CNC(=O)C3CCCC3)[C@H]2O)CC1 | -2.17
O=C1CO[C@H]2CN(C3CCOCC3)C[C@H]2N1Cc1ccccn1 | 0.566
O=C1CN(C(=O)c2ccc(F)cc2)CC(O)CN1Cc1cccs1 (centres undefined) | -67.7
COC1CCN(C(=O)C2CCCC2)CC(=O)N(C)c2ccccc21 (centres undefined) | -8.88
O=c1cc2c(nn1CN1CCC(c3ccccc3)CC1)CCC2 | -8.49
COc1cc(CN2CCC(COCc3ccccc3)CC2)cc(OC)c1 | -3.38
CN(c1ccccc1C(=O)O)S(=O)(=O)c1cccc2cccnc12 | -0.996
Cc1nn(C)c2c(NCc3ccccn3)nc(C(C)C)nc12 | -3.23
CO[C@@H]1CC[C@@H](NS(=O)(=O)c2cn(C)nc2C)[C@H]1O | -3.11
CCCC(=O)Nc1cccc([C@H]2C[C@@H](NC(C)=O)CCO2)c1 | 5.09
CC(=O)N1CCN([C@@H]2CC[C@@H](NC(=O)c3cc(C)cs3)[C@H]2O)CC1 | 6.02
Cn1cc(C(=O)N2CCCC(c3cnccn3)C2)cn1 (centres undefined) | -10.5
O=S(=O)(c1ccc(F)cc1)N1CCCC1c1cc[nH]n1 (centres undefined) | -5.94
COCCC(=O)N1CCCC1c1nccnc1Nc1ncccn1 (centres undefined) | -14.8
CC(C)c1nnc2n1CCN(Cc1cc(Cl)c3c(c1)OCO3)C2 | 0.0723
Cn1nc2c(c1NC(=O)c1cccs1)CCC2 | 6.16
Cc1cc(F)c2c(c1)CCCN2S(=O)(=O)c1ncn(C)c1Cl | 1.99
CC(C)c1noc(CN2CCN(C(=O)OC(C)(C)C)C(C)C2)n1 (centres undefined) | 2.24
NC(=O)c1cnn2c1NCC(CNC1(c3ccccc3)CCC1)C2 (centres undefined) | -8.84
CSc1ccc(NC(=O)Cn2cc(NC(C)=O)cn2)cc1 | 0.753
O=S(=O)(CC1CCCCO1)Nc1cnn(Cc2ccccc2)c1 (centres undefined) | 4.34
CN(C)S(=O)(=O)CCCN1CCc2c(ncn2C2CC2)C1 | -10.5

SMILES | cytotoxicity at 10 µM [%]
Cc1cc(CN(Cc2ccccc2)C2CC2)on1 | 0.174
COCC(=O)Nc1cc(S(=O)(=O)C(F)(F)F)ccc1OC | 17.3
Cn1cc(C#N)cc1C(=O)Nc1ccc(CN2CCOCC2)cn1 | -6.68
CC(C)(CNC(=O)C1CCCCN1S(C)(=O)=O)N1CCOCC1 (centres undefined) | -7.15
Cc1cc(S(=O)(=O)N2CCCc3cc(F)c(F)cc32)sc1C(=O)O | -11.9
CC(C)NC(=O)CS(=O)(=O)Cc1coc(-c2ccc(F)cc2)n1 | -6.6
CCc1nc(CN2CCCC(N(C)CCn3cccn3)C2)no1 (centres undefined) | -11.5
CC(CN1CCCC1=O)NC(=O)c1ccc(C(F)(F)F)[nH]c1=O (centres undefined) | -4.48
COC(C)(C)CNC(=O)N1CCC(n2ccc(C(F)(F)F)n2)CC1 | -2.41
CC(C)COCCCNC(=O)c1cccnc1N1CCOCC1 | -5.12
COc1ccc(NC(C)c2ccc(C#N)cc2)cc1N1CCCC1=O (centres undefined) | -7.43
CC(C)(C)c1csc(C2CCCCN2C(=O)CCn2cncn2)n1 (centres undefined) | -4.34
C[S+]([O-])c1ccc(NC(=O)Cc2cccnc2)cc1F (centres undefined) | -4.26
O=C(c1nc(=O)[nH][nH]1)N1CCCN(CC2CCCCC2)CC1 | -12.9
Cc1nc(C2CCCN2C(=O)CN(C)Cc2ccccc2)no1 (centres undefined) | -0.803
Cc1cnn(C2CN(CC(=O)N(C)Cc3ccc(C)o3)C2)c1 | -15.9
Fc1cccc(Cl)c1CN1CCn2c(nnc2C2CC2)C1 | 8.7
CC(=O)N(Cc1noc(C)n1)C1CCN(CC2(O)CCCCC2)C1 (centres undefined) | 5.69
CN(CC(C)(C)C)S(=O)(=O)c1ccc(C(F)(F)F)nc1 | 3.24
Cc1cc2n(n1)CC(CNCc1cnn(C)c1)CN2 (centres undefined) | 5.25
CCOCC1CN(S(=O)(=O)c2ccccc2)Cc2nccn2C1 (centres undefined) | -112
CC(=O)NCC(=O)N1CCN(C)c2ncccc2C1 | -113

SMILES | cytotoxicity at 10 µM [%]
c1cc(-c2n[nH]cc2-c2ccnc(N3CCCC3)n2)ccn1 | -0.779
COC(=O)c1ccc2ccn(CC3CCCN(C)C3)c(=O)c2c1 (centres undefined) | -16.1
CC(C)CN1C(=O)CC[C@H]2CN(C(=O)Cn3ccc(=O)cc3)CC[C@H]21 | 0.582
CCC[C@H]1CN(c2cncc(C(=O)N(C)C)n2)C[C@@H]1N(C)C | -7.83
CCN1CCN(C(=O)c2cc(C(F)(F)F)n[nH]2)[C@H]2CS(=O)(=O)C[C@H]21 | -3.77
Cc1cc2nc(C(C)C)cc(NCCc3ccncc3)n2n1 | -1.18
CC(c1ccon1)N(C)C(=O)C1CCN(C(=O)C2CC2)CC1 (centres undefined) | -2.71
CC(C)N1CCC(CC(=O)NC(C(=O)O)c2ccc(F)cc2)CC1 (centres undefined) | 0.0453
COc1cccc(-c2n[nH]cc2-c2nc(CN3CCCC3)no2)c1 | -23.2
COc1cc(C2CC(=O)Nc3c2nc2n3CCCC2)cc2c1OCO2 (centres undefined) | -6.67
COC1CCN(C(=O)Cn2ncc(N3CCCCC3)cc2=O)C1 (centres undefined) | -2.69
CCN1CCC(N2CCN(c3cc(-c4nc(C)no4)ccn3)CC2)CC1 | -3.79
CCC(NC1CCN(S(C)(=O)=O)CC1)c1cccs1 (centres undefined) | 0.125
CN(C)CCO[C@H]1C[C@@H](O)C12CCN(c1cnccn1)CC2 | 3.79
CN1CCC(N2CC[C@@H]3[C@@H](CCC(=O)N3CCC3=CCCCC3)C2)CC1 | -6.53
Cc1cc(-c2nc(-c3c(C)ncc4c3CCNC4)no2)nc(C)n1 | 4.43
Cc1nnc(CCNC(=O)C(c2ccc(F)cc2)N(C)C)[nH]1 (centres undefined) | -5.96
NCC1CN(C(=O)Cn2ncc(N3CCCCC3)cc2=O)CCO1 (centres undefined) | -8.27
CCN(C)C(=O)c1ccc(N(C)Cc2cc(-c3cccnc3)no2)nc1 | -7.21
CCCc1nc(C)c(CN2CC3(CCOC3)CCC2=O)s1 (centres undefined) | -10.5
Cn1cc(C2=CCN(CCC(=O)NCc3ccc(Cl)cc3)CC2)cn1 | -1.77
CN(C)CCNC(=O)c1cc2n(n1)CCN(C(=O)c1ccco1)C2 | 2.52

SMILES | cytotoxicity at 10 µM [%]
Cc1nc(CN)cc(NCc2ccccc2-n2cncn2)n1 | 1.88
O=S1(=O)C[C@@H]2[C@H](C1)N(Cc1cc(F)cc(F)c1)CCN2CCO | -2.61
CCc1oc(C(=O)N[C@@H]2c3ccccc3C[C@@H]2O)cc1CN1CCCC1 | -5.65
Cc1nc(CN2CCC(NS(C)(=O)=O)CC2)co1 | -12.4
CCC[C@@H]1CN(Cc2cnc(-c3cccs3)nc2)C[C@H]1C(=O)O | -22.9
CC(C1CCN(Cc2ccc(OC(F)F)cc2)CC1)N1CCOCC1 (centres undefined) | -2.38
COc1cc(NC2CCS(=O)(=O)C2)ncn1 (centres undefined) | 7.53
CSCCCN1CCn2nc(CNC(C)=O)cc2C1 | -13.6
N#Cc1c(SCCN2CCOCC2)sc2c(O)cc(O)nc12 | -7.5
CCn1cc(-c2cc(C(F)F)n3nc(CCC(=O)O)nc3n2)cn1 | -2.78
Cc1cncc(C2CCCN(C(=O)c3ccc(C)[nH]c3=O)C2)n1 (centres undefined) | 5.37
OCCn1cc(CN2CCN(CCOc3cccc(F)c3)CC2)cn1 | -10.9
Cc1nnc2n1CCN(Cc1ccc3c(c1)OCCO3)C2 | -8.95
Cc1nc(C(=O)N2CCCC(c3cc(C(F)(F)F)[nH]n3)C2)c[nH]1 (centres undefined) | -0.945
Cc1ccc(C(=O)NS(=O)(=O)c2ccccc2F)c(=O)[nH]1 | -5.53
CC(C)c1nnc(CN2CCCC(c3cc(C(N)=O)[nH]n3)C2)o1 (centres undefined) | -29.7
CC(C)c1nc2c(n1C)CCN(Cc1cccc(C(N)=O)c1)C2 | -7.39
CC1CN(Cc2noc(C3CC3)n2)CCN1Cc1noc(C2CC2)n1 (centres undefined) | -5.5
Cc1cccc(OCCC(=O)N2CCN(CC(=O)NC3CC3)CC2)c1C | 2.22
CCOCc1cc(CNC2CCCc3c2cnn3CC)ccc1OC (centres undefined) | -11.3
CC(=O)c1ccc(OCC(=O)NS(=O)(=O)c2ccc(C)s2)cc1 | -8.9
OCCn1nccc1C1CCN(Cc2nc(C3CC3)no2)CC1 | -11.7

SMILES | cytotoxicity at 10 µM [%]
Cc1nccc(CNC(=O)N(CCCO)C2CCc3ccccc32)n1 (centres undefined) | -27.3
CCc1ncc2c(n1)CN(CC(=O)Nc1nncs1)CC2 | 1.74
CCc1nc(C2CCCN2C(=O)c2ccc3c(c2)COC3)no1 (centres undefined) | -14.4
COc1ccc(Br)c(C(=O)NC(CC(=O)O)c2cccs2)c1 (centres undefined) | -3.48
Cc1nc(C)n(CC2CCCN2Cc2nc3ccccc3o2)n1 (centres undefined) | -5.62
Cc1ncsc1C(=O)NC1CCN(Cc2cccc3c2OCCO3)CC1 | -4.68
CCCN1CCN(CC(O)c2ccc(OC(F)(F)F)cc2)CC1 (centres undefined) | -20.5
Cc1ccc(CN(C)CC(=O)NC2(C)CCS(=O)(=O)C2)cc1 (centres undefined) | 5.05
CC(C)c1nc2c(n1C)CCN(CC(=O)Nc1ccc(Cl)cn1)C2 | 0.241
CC(CNC(=O)Nc1cn[nH]c1)N1CCc2ccccc2C1 (centres undefined) | -0.289
CCc1noc(C)c1C(=O)N(C)Cc1ncc(C)c(OC)c1C | -1.06
CN1CCN(C(=O)CC2CCN(CCc3ccccn3)CC2)CC1 | -2.89
CCn1nc(C(=O)N2CCCC(n3cncn3)C2)ccc1=O (centres undefined) | -3.3
Cc1ccsc1CN(Cc1cccnc1)C1CC(C)(C)NC(C)(C)C1 | -10.7
COC[C@@]12CCO[C@@H]1CCN(Cc1sccc1C)C2 | -109
Cc1ccc2c(c1)CCC2NCc1c(C)nn(C)c1N1CCOCC1 (centres undefined) | -8.03
Cn1cc(C(=O)NCc2cncc3c2CCN(c2ccccn2)C3)cn1 | -99.6
Cc1cnc(N2CCC3(CCN(Cc4csc(C)n4)C3=O)C2)nc1 (centres undefined) | -102
CC(=O)N1CCCC2(C1)CN(c1nncs1)CCO2 (centres undefined) | -102
CCN(C(=O)c1ccc2nnc(C3CCN(CCOC)C3)n2c1)C(C)C (centres undefined) | -114
Cc1nc(C)c(CNCC2(COc3cccnc3)C[C@@H](O)[C@@H](O)C2)s1 (some centres undefined) | -1.36
